These results are taken from ChEMBL document CHEMBL4049451, “Exploring the Role of N6-Substituents in Potent Dual Acting 5'-C-Ethyltetrazolyladenosine Derivatives: Synthesis, Binding, Functional Assays, and Antinociceptive Effects in Mice ∇” (J Med Chem, 2017).

The source made the active and inactive calls. The rule behind the calls is not given here. A value given as a limit tells only on which side of the number the result lay.

The target in assay [1] is T1, Adenosine receptor A1 (Homo sapiens) (UniProt P30542).
T1 sequence (whole entry): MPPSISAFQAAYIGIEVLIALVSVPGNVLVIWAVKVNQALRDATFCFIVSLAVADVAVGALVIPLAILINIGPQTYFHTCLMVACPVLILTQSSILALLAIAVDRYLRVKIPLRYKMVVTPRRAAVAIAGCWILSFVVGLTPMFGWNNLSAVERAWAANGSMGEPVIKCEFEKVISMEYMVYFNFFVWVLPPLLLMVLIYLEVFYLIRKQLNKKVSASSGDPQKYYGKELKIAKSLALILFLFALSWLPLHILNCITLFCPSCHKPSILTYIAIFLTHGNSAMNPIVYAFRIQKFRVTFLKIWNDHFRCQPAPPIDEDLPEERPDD
Kind of assay: Agonist activity at recombinant human adenosine A1 receptor expressed in CHO cell membranes assessed as inhibition of forskolin-stimulated adenylyl cyclase activity after 10 mins relative to CCPA. The class given is functional, cell-based. The method, boiled down:
(§1)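 hA1 in CHO cell membranes (single high-speed spin, resuspended in 50 mM Tris/HCl pH 7.4, used immediately); agonist inhibition of forskolin-stimulated adenylyl cyclase; efficacy relative to CCPA as reference full agonist (100%). Geometric means with 95% confidence intervals, n = 3.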

Assay [2] deals with T2, Adenosine receptor A3 (Rattus norvegicus, UniProt P28647).
T2 sequence (P28647 whole entry): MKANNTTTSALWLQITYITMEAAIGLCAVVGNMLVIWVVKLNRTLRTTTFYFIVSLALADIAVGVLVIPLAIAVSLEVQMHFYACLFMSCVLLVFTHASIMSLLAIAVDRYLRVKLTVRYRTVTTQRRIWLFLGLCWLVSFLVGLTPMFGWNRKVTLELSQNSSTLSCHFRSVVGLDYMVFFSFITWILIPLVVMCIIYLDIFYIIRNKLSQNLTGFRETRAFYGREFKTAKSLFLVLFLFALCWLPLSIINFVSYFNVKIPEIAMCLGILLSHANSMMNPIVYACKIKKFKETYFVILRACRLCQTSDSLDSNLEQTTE
Put plainly: Displacement of [3H]NECA from recombinant rat adenosine A3 receptor expressed in CHO cell membranes after 3 hrs by microbeta scintillation counting. In a few lines:
(§2)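 CHO membranes with stable human A1, A2A, A3 or rat A3 (1000g then 100 000g spin, stored -80 °C). Competition: hA1 1 nM [3H]CCPA, nonspecific with 1 mM theophylline; hA2A 10 nM [3H]NECA; hA3 1 nM [3H]HEMADO; rA3 30 nM [3H]NECA; latter three nonspecific with 100 μM R-PIA.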
(In general: Loss of bound radioactivity is the signal in a displacement assay; it reports binding, not function.)

Assay [3] addresses T3, Adenosine receptor A1 (Homo sapiens, UniProt P30542).
T3 sequence (P30542 whole entry): T1 sequence (whole entry)
Put plainly: Agonist activity at recombinant human adenosine A1 receptor expressed in CHO cell membranes assessed as inhibition of forskolin-stimulated adenylyl cyclase activity after 10 mins in presence of [alpha-32P]ATP. The class given is functional, cell-based. In a few lines: as §1

The species entered for assay [4] is Homo sapiens. Kind of assay: Selectivity ratio of Ki for recombinant human adenosine A2A receptor expressed in CHO cell membranes to Ki for recombinant human adenosine A1 receptor expressed in CHO cell membranes. Format: cell-based. In a few lines: as §2
For assay [5], the species on record is Homo sapiens. Kind of assay: Selectivity ratio of Ki for recombinant human adenosine A2A receptor expressed in CHO cell membranes to Ki for recombinant human adenosine A3 receptor expressed in CHO cell membranes. Format: cell-based. In a few lines:
as §2

Assay [6] has as its target Adenosine receptors; A1 & A3 (Homo sapiens) (UniProt P30542+P0DMS8). Kind of assay: Selectivity ratio of Ki for recombinant human adenosine A3 receptor expressed in CHO cell membranes to Ki for recombinant human adenosine A1 receptor expressed in CHO cell membranes. Format: cell-based. The method, boiled down: as §2
Another assay addresses T4, Adenosine receptor A2b (Homo sapiens, UniProt P29275).
T4 sequence (P29275 whole entry): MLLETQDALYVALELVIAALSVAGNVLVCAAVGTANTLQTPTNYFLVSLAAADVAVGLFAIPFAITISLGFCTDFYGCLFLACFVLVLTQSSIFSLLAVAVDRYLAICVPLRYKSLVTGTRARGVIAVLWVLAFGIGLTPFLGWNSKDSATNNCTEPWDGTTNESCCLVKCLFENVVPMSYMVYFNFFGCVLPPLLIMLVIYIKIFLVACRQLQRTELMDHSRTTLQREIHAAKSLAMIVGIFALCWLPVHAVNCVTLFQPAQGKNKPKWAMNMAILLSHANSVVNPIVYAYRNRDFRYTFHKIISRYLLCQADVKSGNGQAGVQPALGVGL
Put plainly: Agonist activity at recombinant human adenosine A2B receptor expressed in CHO cell membranes assessed as stimulation of adenylyl cyclase activity by [alpha-32P]ATP assay. The class given is functional, cell-based. In a few lines: (§3)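 hA2A or hA2B in CHO cell membranes (one high-speed spin, pellet in 50 mM Tris/HCl pH 7.4, used immediately); agonist stimulation of adenylyl cyclase gives EC50; partial agonism judged as efficacy against 100 μM NECA as full agonist. Geometric means, 95% confidence intervals, n = 3.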

For assay [7], the target named is T5, Adenosine receptor A2a (Homo sapiens, UniProt P29274). Kind of assay: Agonist activity at recombinant human adenosine A2A receptor expressed in CHO cell membranes assessed as stimulation of adenylyl cyclase activity by [alpha-32P]ATP assay. Format: functional, cell-based. The method, boiled down: as §3
The target in assay [8] is T3, Adenosine receptor A1. Kind of assay: Displacement of [3H]CCPA from recombinant human adenosine A1 receptor expressed in CHO cell membranes after 3 hrs by microbeta scintillation counting. In a few lines: as §2
For assay [9], the target named is T6, Adenosine receptor A3 (Homo sapiens, UniProt P0DMS8).
T6 sequence (P0DMS8 whole entry): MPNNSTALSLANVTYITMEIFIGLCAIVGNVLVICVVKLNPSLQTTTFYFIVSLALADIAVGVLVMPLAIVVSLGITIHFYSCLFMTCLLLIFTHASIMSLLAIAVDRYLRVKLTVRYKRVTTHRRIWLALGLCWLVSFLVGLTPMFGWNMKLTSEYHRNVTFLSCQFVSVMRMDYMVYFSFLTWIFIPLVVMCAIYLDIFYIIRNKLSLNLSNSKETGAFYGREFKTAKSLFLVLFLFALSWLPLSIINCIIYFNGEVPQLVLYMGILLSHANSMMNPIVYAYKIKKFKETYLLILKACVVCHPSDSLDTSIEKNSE
Kind of assay: Antagonist activity at recombinant human adenosine A3 receptor expressed in CHO cell membranes assessed as reversal of NECA-mediated inhibition of adenylyl cyclase activity after 10 mins by [alpha-32P]ATP assay. Format: functional, cell-based.

Assay [10] concerns the target T6, Adenosine receptor A3. Kind of assay: Displacement of [3H]HEMADO from recombinant human adenosine […] receptor expressed in CHO cell membranes after 3 hrs by microbeta scintillation counting. The method, boiled down:
as §2

The target of assay [11] is T7, Adenosine receptor A2b (Homo sapiens) (UniProt P29275).
T7 sequence (whole entry): T4 sequence (P29275 whole entry)
Kind of assay: Partial agonist activity at recombinant human adenosine A2B receptor expressed in CHO cell membranes assessed as stimulation of adenylyl cyclase activity by [alpha-32P]ATP assay relative to NECA. The class given is functional, cell-based. The method, boiled down: as §3

The target in assay [12] is T5, Adenosine receptor A2a. Kind of assay: Displacement of [3H]NECA from recombinant human adenosine A2A receptor expressed in CHO cell membranes after 3 hrs by microbeta scintillation counting. The method, boiled down: as §2
Assay [13] deals with T5, Adenosine receptor A2a. Kind of assay: Agonist activity at recombinant human adenosine A2A receptor expressed in CHO cell membranes assessed as stimulation of adenylyl cyclase activity relative to NECA. Format: functional, cell-based. In a few lines: as §3
The nature of assay [14]: Selectivity ratio of Ki for recombinant rat adenosine A3 receptor expressed in CHO cell membranes to Ki for recombinant human adenosine A3 receptor expressed in CHO cell membranes. Format: cell-based. The method, boiled down: as §2
The test system of assay [15] is Mus musculus. Kind of assay: Antinociceptive activity in formalin induced nociceptive mouse model at 1 mg/kg, ip administered 10 mins prior to formalin induction measured up to 60 mins. Format: functional, organism-based. The method, boiled down: (§4)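 Mice, randomized, n = 8–10 per group; ip compound or vehicle (10% DMSO in 0.9% NaCl) 10 min before formalin (1.25% in saline, 30 μL) into dorsal hind paw. Lifting, licking, shaking, flinching timed every 5 min for 60 min; phase 1 0–7 min, phase 2 15–60 min; mean ± SEM.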

Assay [16] deals with Mus musculus. Put plainly: Antinociceptive activity in formalin induced nociceptive mouse model assessed as reduction in nociceptive behavior at 0.3 mg/kg, ip administered 10 mins prior to formalin induction measured up to 7 mins in presence of adenosine A3 agonist 2Cl-IBMECA. Format: functional, organism-based. The method, boiled down:
as §4

Assay [17] concerns Mus musculus. Put plainly: Antinociceptive activity in formalin induced nociceptive mouse model assessed as inhibition of nociceptive behavior at 0.3 mg/kg, ip administered 10 mins prior to formalin induction measured for 15 to 60 mins in presence of adenosine A3 agonist 2Cl-IBMECA. Format: functional, organism-based. The method, boiled down:
as §4

The subject of assay [18] is Mus musculus. Put plainly: Antinociceptive activity in formalin induced nociceptive mouse model assessed as reduction in late nociceptive behavior at 0.5 mg/kg, ip administered 10 mins prior to formalin induction measured for 15 to 60 mins in presence of adenosine A3 receptor antagonist MRS1334. Format: functional, organism-based. The method, boiled down: as §4
Assay [19] has as its system Mus musculus. Put plainly: Antinociceptive activity in formalin induced nociceptive mouse model assessed as reduction in nociceptive behavior at 0.5 mg/kg, ip administered 10 mins prior to formalin induction measured up to 7 mins. The class given is functional, organism-based. In a few lines: as §4
Assay [20] relates to Mus musculus. Put plainly: Antinociceptive activity in formalin induced nociceptive mouse model assessed as reduction in nociceptive behavior at 0.5 mg/kg, ip administered 10 mins prior to formalin induction measured for 15 to 60 mins. Format: functional, organism-based. The method, boiled down:
as §4

The target in assay [21] is T1, Adenosine receptor A1 (Homo sapiens). Put plainly: Partial agonist activity at recombinant human adenosine A1 receptor expressed in CHO cell membranes assessed as inhibition of forskolin-stimulated adenylyl cyclase activity after 10 mins in presence of [alpha-32P]ATP relative to CCPA. The class given is functional, cell-based. The method, boiled down: as §1
Assay [22] deals with T7, Adenosine receptor A2b (Homo sapiens). Kind of assay: Agonist activity at recombinant human adenosine A2B receptor expressed in CHO cell membranes assessed as stimulation of adenylyl cyclase activity relative to NECA. Format: functional, cell-based. The method, boiled down:
as §3

T5 sequence (P29274 whole entry): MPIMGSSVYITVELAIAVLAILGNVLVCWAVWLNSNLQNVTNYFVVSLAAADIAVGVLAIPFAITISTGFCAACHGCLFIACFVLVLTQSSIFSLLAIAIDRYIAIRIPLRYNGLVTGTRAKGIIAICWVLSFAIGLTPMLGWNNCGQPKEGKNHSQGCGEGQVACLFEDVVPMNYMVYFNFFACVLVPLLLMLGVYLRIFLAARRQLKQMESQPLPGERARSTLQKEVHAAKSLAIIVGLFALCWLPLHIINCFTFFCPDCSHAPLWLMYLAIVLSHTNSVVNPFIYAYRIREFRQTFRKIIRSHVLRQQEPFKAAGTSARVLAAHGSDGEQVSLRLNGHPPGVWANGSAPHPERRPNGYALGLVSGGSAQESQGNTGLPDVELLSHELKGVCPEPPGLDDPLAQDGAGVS

The term Ki denotes the equilibrium dissociation constant of an inhibitor or competing ligand from its target. As usually defined, the EC50 is the midpoint of the concentration-response curve. For the compound `CCn1nnc([C@H]2O[C@@H](n3cnc4c(NCc5cccc(F)c5)ncnc43)C(O)C2O)n1` (single isomer, unassigned), the Efficacy (in [1]; at Adenosine receptor A2a [13]) was above 90% each time. Moreover, the Ki on Adenosine receptor A3 [2] was 9.26 nM; on Adenosine receptor A1 [8] it was 3.73 nM; on Adenosine receptor A3 [10], 1.2 nM; on Adenosine receptor A2a [12] it was 74 nM. Also, the EC50 on Adenosine receptor A1 [3] came to 147 nM; at Adenosine receptor A2b, 1100 nM; on Adenosine receptor A2a [7] it was 14.4 nM; at Adenosine receptor A3 [9], 12.5 nM. For the same compound, the Ratio Ki in the assay listed under Homo sapiens [4] stood at 20; in the assay filed under Homo sapiens [5], 62; in assay [6], 0.32; in assay [14], 7.7. Also, the Activity in assay [11] was found to be 86%.
Usually inhibition stands for the drop in the measured response relative to a control, in per cent. Take `CCn1nnc([C@H]2O[C@@H](n3cnc4c(NC)ncnc43)[C@H](O)[C@@H]2O)n1`: the Ki at Adenosine receptor A3 [2] is 484 nM. Besides, in the assay with Mus musculus [15], the Activity entry was “Dose-dependent effect”. For the same compound, the result with Mus musculus [16] was Active. Besides, in the assay with Mus musculus [17], the inhibition result is “Active”. For the same compound, the outcome in the assay with Mus musculus [18] was inactive.
Turning to `CNC(=O)[C@H]1O[C@@H](n2cnc3c(NCc4cccc(I)c4)nc(Cl)nc32)[C@H](O)[C@@H]1O`, the result in the assay with Mus musculus [19] and with Mus musculus [20] was inactive.
For the compound `CCn1nnc([C@H]2O[C@@H](n3cnc4c(NCc5cccc(I)c5)ncnc43)C(O)C2O)n1` (single isomer, unassigned), the Ki is 6.1 nM at Adenosine receptor A3 [2], 0.768 nM at Adenosine receptor A1 [8], 0.532 nM at Adenosine receptor A3 [10] and 16.8 nM at Adenosine receptor A2a [12]. Besides, the EC50 on Adenosine receptor A1 [3] turned out to be 27.4 nM; at Adenosine receptor A2b it was 235 nM; on Adenosine receptor A2a [7] it was 2.87 nM; on Adenosine receptor A3 [9], 2.38 nM. The Ratio Ki is 22 in the assay filed under Homo sapiens [4], 32 in the assay filed under Homo sapiens [5], 0.69 in [6] and 12 in assay [14]. In addition, the inhibition in [21] worked out at 87%. Moreover, the Efficacy (at Adenosine receptor A2a [13]; in [22]) was above 90% in each case.
